A selection: hits, their analogues and other compounds. The true share with any hit is near 9.4%.
CSC inhib – cancer stem cell viability inhibitors, primary screen, luminescence; cancer stem cell-like cells viability; inhibition, % at 7.5 µM; 1.1% of 300,000 active; AID 2717, 2010; in the data active means inhibition above about 75%; tested in HMLE shEcad cells
T cruzi repl – inhibitors of intracellular T. cruzi growth, primary screen, luminescence, NIH3T3 host cells. 1.4% of 300,000 active. inhibition, % (test concentration not listed). T. cruzi beta-gal in NIH3T3, 90 h;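 active means mean inhibition across valid replicates above about 55%, limit read from the data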;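 further: signal also drops with host cell toxicity which is not excluded here; 0% = plate median of DMSO wells and 100% = zero luminescence signal; higher percent means less beta-gal luminescence so fewer parasites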
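System: mouse NIH/3T3 fibroblasts infected with β-gal-expressing T. cruzi Tulahuen C4 / Input: NIH/3T3 cells, 5,000 per well / Buffer or medium: Low-serum DMEM with 2% FBS / Probe or stimulus: 5000 reporter trypomastigotes per well / Schedule: ≥90 h infection period, 3 h prior cell attachment / Measured by: GalScreen luminescence, 60 min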
L major viab – Leishmania major promastigote growth inhibition, primary screen; Leishmania major promastigotes, resazurin fluorescence viability; inhibition, % at 10 µM; 9% of 200,000 active; AID 1063, 2008; in the data active means inhibition above about 50%;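 further: promastigotes grown with compound for 44 hours at 28 °C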
Mdm2-MdmX inh – inhibitors of human Mdm2-MdmX association, primary screen, cell-based, luminescence, split luciferase, SaOS-2, uHTS; Protein Mdm4 (Homo sapiens) + E3 ubiquitin-protein ligase Mdm2 (Homo sapiens), …; SaOS-2 split-luciferase Mdm2/MdmX complementation; inhibition, % at 8 µM; 3% of 330,000 active;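 active means inhibition of at least 50% at 8 µM in the primary screen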
Target sequence (O15151 whole entry, looked up): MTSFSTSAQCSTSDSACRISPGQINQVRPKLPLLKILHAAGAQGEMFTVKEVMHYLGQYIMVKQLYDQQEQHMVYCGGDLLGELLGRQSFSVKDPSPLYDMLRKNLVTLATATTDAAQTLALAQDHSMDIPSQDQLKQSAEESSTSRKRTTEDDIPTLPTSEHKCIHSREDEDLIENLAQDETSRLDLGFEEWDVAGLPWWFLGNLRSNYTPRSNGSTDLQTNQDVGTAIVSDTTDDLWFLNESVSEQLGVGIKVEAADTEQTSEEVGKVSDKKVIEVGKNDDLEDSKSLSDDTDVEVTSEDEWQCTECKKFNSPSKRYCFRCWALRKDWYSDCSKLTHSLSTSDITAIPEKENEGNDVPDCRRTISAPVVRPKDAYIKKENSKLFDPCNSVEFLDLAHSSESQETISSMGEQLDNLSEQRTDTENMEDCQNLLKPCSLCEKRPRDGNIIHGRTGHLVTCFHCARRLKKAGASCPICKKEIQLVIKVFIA
Target sequence (Q00987 whole entry, looked up): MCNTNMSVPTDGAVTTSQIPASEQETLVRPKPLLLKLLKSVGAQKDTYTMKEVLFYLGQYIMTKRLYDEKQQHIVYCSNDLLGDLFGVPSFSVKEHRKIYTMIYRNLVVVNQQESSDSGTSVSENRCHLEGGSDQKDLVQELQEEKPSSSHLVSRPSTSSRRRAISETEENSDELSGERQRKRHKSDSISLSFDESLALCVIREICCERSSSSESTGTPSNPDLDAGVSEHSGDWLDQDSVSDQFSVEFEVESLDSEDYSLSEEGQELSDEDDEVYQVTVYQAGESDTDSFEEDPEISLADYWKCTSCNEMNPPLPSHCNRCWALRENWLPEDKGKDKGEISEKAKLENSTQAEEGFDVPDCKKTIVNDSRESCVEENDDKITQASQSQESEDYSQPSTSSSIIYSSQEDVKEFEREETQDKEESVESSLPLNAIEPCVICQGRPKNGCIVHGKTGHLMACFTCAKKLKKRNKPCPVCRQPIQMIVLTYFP
SKKanGAS inh – S. pyogenes SKKanGAS growth inhibitors in kanamycin, primary screen, streptokinase expression inhibitor project, SKKanGAS strain, BacTiter-Glo luminescence; 6 h; inhibition, % at 7.5 µM; 1.3% of 300,000 active;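 active means mean replicate score, as percent of positive control median, at least 50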;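 further: strain carries kanamycin resistance gene driven by streptokinase promoter and grows in 40 µg/ml kanamycin; loss of luminescence reflects streptokinase promoter inhibition or plain growth inhibition; 0% = median of DMSO wells and 100% = positive control at its reference dose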
Beta apoptosis – inhibitors of cytokine-induced beta cell apoptosis, primary screen, luminescence | INS-1E cytokine-induced death, ATP luminescence, 48 h; percent of positive-control rescue, neutral wells zero | protection from apoptosis, % (no concentration beside the values) | 0.8% of 300,000 active;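 active means Every replicate reaches about 75%, or at least half do and their mean reaches it too, limit read from the data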;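 further: 0% = cytokine-treated negative control wells and 100% = positive control rescue; higher means more ATP so stronger rescue from cytokine killing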
Mdm2-MdmX conf – Mdm2-MdmX complex disruptors, retested hits, confirmation, luminescence, single concentration. AID 489028, 2010. Mdm2-MdmX binding, luminescent assay. 55% of 10,000 active. inhibition, % at 8 µM. shares compounds with Mdm2-MdmX inh; in the data active means inhibition above about 40%
Full FLuc ctr – full-length luciferase signal inhibition, confirmation, counter-screen for Mdm2/MdmX interaction inhibitor project, cell-based, single concentration, SaOS-2; SaOS-2 full-length luciferase counterscreen, luminescence; inhibition, % at 8 µM; AID 504607, 2011; 77% of 6,200 active; shares compounds with Mdm2-MdmX inh;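 active means mean inhibition at 8 µM reaching about 37%, which flags the compound as non-specific, limit read from the data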;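 further: p53-null SaOS-2 cells with luciferase driven by a doxycycline-inducible promoter; compound on cells about two nights before reading with doxycycline added after day one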
The depositor's hits bear a star.

Screening O=C(CCl)c1cc2c3c(c1)CC(=O)N3CCC2 returned CSC inhib -5, T cruzi repl -8, Mdm2-MdmX inh 77*, SKKanGAS inh 3, Mdm2-MdmX conf 56* and Full FLuc ctr 12.
`Cc1cc(C)cc(Nc2nc(-c3ccc(S(=O)(=O)N4CCCC4)cc3)cs2)c1` gave CSC inhib 15, T cruzi repl 13, L major viab 99*, Mdm2-MdmX inh 59*, SKKanGAS inh 7, Beta apoptosis 5, Mdm2-MdmX conf 58* and Full FLuc ctr 42*.
For CCOC(=O)c1csc(NC(=O)CN2CCN(C)CC2)n1 the results were CSC inhib -6, T cruzi repl -6, Mdm2-MdmX inh 4, SKKanGAS inh -2 and Beta apoptosis -12.
`Cc1nn(-c2ccc(F)cc2)c2nc(N)c(C#N)c(-c3ccc(O)c(O)c3)c12` gave CSC inhib 31, T cruzi repl 59*, Mdm2-MdmX inh 61*, SKKanGAS inh 39, Beta apoptosis -2 and Mdm2-MdmX conf 29.
For CCCNC(=O)OCC12CC3CC(CC(C3)C1)C2 the results were CSC inhib -8, T cruzi repl 14, L major viab 9, Mdm2-MdmX inh 5, SKKanGAS inh 4 and Beta apoptosis -7.
Cc1ccccc1C(=O)c1cccn1CC(=O)NC1CCCC(C)C1C (centres undefined) was read as CSC inhib 11, T cruzi repl 6, Mdm2-MdmX inh 10, SKKanGAS inh 0 and Beta apoptosis -5.
For COc1ccc(Cl)cc1NC(=O)C1CCCN(c2ncnc3c2nc2n3CCCCC2)C1 (centres undefined) the results were CSC inhib 39, T cruzi repl 30, Mdm2-MdmX inh 25, SKKanGAS inh 14 and Beta apoptosis 17.
Cc1cc(C)cc(C(=O)NC(=S)Nc2ccc(Cc3ccncc3)cc2)c1 was read as CSC inhib 18, T cruzi repl 23, L major viab 11, Mdm2-MdmX inh 44, SKKanGAS inh 3 and Beta apoptosis -5.
`CC(NC(=O)/C(C#N)=C1\N=C(NC(=O)c2ccco2)c2ccccc21)c1ccccc1` (centres undefined) gave CSC inhib 19, T cruzi repl 9, Mdm2-MdmX inh 67*, SKKanGAS inh 4, Beta apoptosis 0 and Mdm2-MdmX conf 12.
`O=C(Nc1cccc(Cl)c1)Nc1nnc(CC2=CCCCC2)s1` gave CSC inhib 30, T cruzi repl 19, L major viab -6, Mdm2-MdmX inh 80*, SKKanGAS inh -3, Beta apoptosis 35, Mdm2-MdmX conf 43* and Full FLuc ctr 88*.
CN(C)c1ccc(-c2cc(O)c3ncccc3c2)cc1 was read as CSC inhib 115*, Mdm2-MdmX inh 92*, Beta apoptosis 88*, Mdm2-MdmX conf 84* and Full FLuc ctr 50*.
For COC(=O)Cn1cc(/C=C(/C#N)C(=O)N2CCOCC2)c2ccccc21 the results were CSC inhib -19, T cruzi repl -8, L major viab -4, Mdm2-MdmX inh -1, SKKanGAS inh 3 and Beta apoptosis -9.
For COc1cc(NC(=O)c2cc3c(C)nc4ccccc4c3o2)cc(OC)c1OC the results were CSC inhib 1, T cruzi repl -3, L major viab 44, Mdm2-MdmX inh 59*, SKKanGAS inh 3, Beta apoptosis 8 and Mdm2-MdmX conf 29.
For CCc1ccc(NC(=O)C2CCCN2S(=O)(=O)c2ccc3c(c2)n(C)c(=O)c(=O)n3C)cc1 (centres undefined) the results were CSC inhib -6, T cruzi repl 6, Mdm2-MdmX inh 11, SKKanGAS inh 8 and Beta apoptosis -2.
Screening CCC1CCCCN1CCCNC(=O)c1cc2c(=O)[nH]c3ccccc3c2n1C (centres undefined) returned CSC inhib 10, T cruzi repl 25, L major viab 0, Mdm2-MdmX inh 2, SKKanGAS inh -6 and Beta apoptosis 0.
Screening O/N=C/c1ccc(-c2cc(Cl)ccc2Cl)o1 returned CSC inhib 19, T cruzi repl 10, L major viab 67*, Mdm2-MdmX inh 57*, SKKanGAS inh -12, Beta apoptosis 0, Mdm2-MdmX conf 42* and Full FLuc ctr 53*.
`CCOC(=O)N1CCN(Cc2nc3ccc([N+](=O)[O-])cc3c(=O)n2-c2ccccc2F)CC1` gave CSC inhib 15, T cruzi repl 22, Mdm2-MdmX inh 52*, SKKanGAS inh -1, Beta apoptosis 1, Mdm2-MdmX conf 41* and Full FLuc ctr 75*.
`COc1cc(NC(=S)NCCCN2CCOCC2)cc(OC)c1OC` gave CSC inhib -13, T cruzi repl -16, L major viab -1, Mdm2-MdmX inh -17, SKKanGAS inh 0 and Beta apoptosis 0.
`CC(C)C(=O)NC(c1ccc(Cl)cc1Cl)c1ccc2cccnc2c1O` (centres undefined) gave CSC inhib 100*, T cruzi repl 40, Mdm2-MdmX inh 84*, SKKanGAS inh 81*, Mdm2-MdmX conf 91* and Full FLuc ctr 22.
For c1ccc(C2CC(c3ccccc3)n3c(nc4ccccc43)N2)cc1 (centres undefined) the results were CSC inhib -17, T cruzi repl -1, L major viab 13, Mdm2-MdmX inh 63*, SKKanGAS inh -3, Beta apoptosis 4, Mdm2-MdmX conf 40* and Full FLuc ctr 48*.
For Cc1ccsc1C1Nc2ccccc2C(=O)N1O (centres undefined) the results were CSC inhib 0, T cruzi repl -5, L major viab -7, Mdm2-MdmX inh 18, SKKanGAS inh -7 and Beta apoptosis -2.
`COc1ccc(/C=N/NC(=O)c2nc(-c3ccccc3)cc(-c3ccccc3)n2)cc1O` gave T cruzi repl 32, L major viab 99*, Mdm2-MdmX inh 56*, SKKanGAS inh 36, Beta apoptosis 15, Mdm2-MdmX conf 33 and Full FLuc ctr 121*.
CCN(CC)S(=O)(=O)c1cccc(NC(=O)/C=C/c2ccc([N+](=O)[O-])cc2)c1 was read as CSC inhib -3, T cruzi repl -7, L major viab -2, Mdm2-MdmX inh 7, SKKanGAS inh -9 and Beta apoptosis 3.
Screening Oc1c(Br)cc(Br)cc1/C=N/N1CCN(Cc2ccccc2)CC1 returned CSC inhib 27, L major viab -2 and Beta apoptosis -2.
